In ChEMBL document CHEMBL1159071, “Discovery of 4-(5-methyloxazolo[4,5-b]pyridin-2-yl)-1,4-diazabicyclo[3.2.2]nonane (CP-810,123), a novel alpha 7 nicotinic acetylcholine receptor agonist for the treatment of cognitive disorders in schizophrenia: synthesis, SAR development, and in vivo efficacy in cognition models” (J Med Chem, 2010):

Experiments:
[1] = Agonist activity at human alpha7 nAChR/mouse 5HT3 chimeric receptor expressed in SH-EP1 cells assessed as increase in intracellular calcium level relative to 100 uM nicotine; assay type: functional
Method in brief: (§1)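 α7-5HT3 chimera stably in SH-EP1 cells grown to confluence; loaded with Calcium Green 1 AM (2 μM final) 60 min at 37 °C. Compound added directly; calcium rise read by FLIPR (excitation 488 nm, emission >525 nm).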

[2] = target: Neuronal acetylcholine receptor subunit alpha-7 (Rattus norvegicus, UniProt Q05941); test: Displacement of [125I]BTX from rat alpha7 nicotinic acetylcholine receptor expressed in GH4C1 cells; assay type: cell-based, GH4-C1
Method in brief: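 GH4C1 membranes (20 mM HEPES, 118 mM NaCl, 4.5 mM KCl, 2.5 mM CaCl2, 1.2 mM MgSO4, pH 7.5) incubated 2 h at 37 °C with [125I]α-bungarotoxin 0.4 nM final. Nonspecific binding with 1 μM methyllycaconitine; filtration onto PEI-treated GF/B filters. Ki = IC50/(1+[L]/KD); six-point curves in triplicate; geometric mean with 95% CI.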

[3] = target: T1, 5-hydroxytryptamine receptor 3A (Mus musculus, UniProt P23979); test: Displacement of [3H]LY278584 from mouse 5HT3 receptor expressed in HEK293 cells; assay type: cell-based
T1 sequence (P23979 whole entry): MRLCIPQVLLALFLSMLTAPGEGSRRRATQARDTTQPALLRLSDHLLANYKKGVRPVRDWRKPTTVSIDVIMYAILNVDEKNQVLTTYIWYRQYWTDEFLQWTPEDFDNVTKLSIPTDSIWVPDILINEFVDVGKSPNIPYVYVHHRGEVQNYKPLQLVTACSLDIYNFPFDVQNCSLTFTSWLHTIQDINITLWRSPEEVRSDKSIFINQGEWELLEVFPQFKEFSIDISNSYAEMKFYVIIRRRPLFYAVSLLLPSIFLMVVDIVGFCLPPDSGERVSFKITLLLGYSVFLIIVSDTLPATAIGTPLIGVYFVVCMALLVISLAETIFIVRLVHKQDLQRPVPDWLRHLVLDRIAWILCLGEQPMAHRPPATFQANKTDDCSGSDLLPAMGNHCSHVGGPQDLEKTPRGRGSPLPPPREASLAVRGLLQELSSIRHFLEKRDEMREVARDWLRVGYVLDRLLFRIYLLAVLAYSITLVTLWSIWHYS
Method in brief: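 Mouse 5-HT3A in HEK293 cell homogenate, 20 mM Tris-HCl pH 7.4 with 154 mM NaCl. [3H]LY278584 1 nM final; nonspecific binding with 10 μM ICS205-930; 60 min at 37 °C, then filtration onto PEI-soaked GF/B. Ki by Cheng-Prusoff; mean of three six-point curves in triplicate in one assay; tropisetron standard.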

[4] = Agonist activity at human alpha7 nAChR/mouse 5HT3 chimeric receptor expressed in SH-EP1 cells assessed as increase in intracellular calcium level; assay type: functional, cell-based; method in brief: as §1
[5] = target: Neuronal acetylcholine receptor; alpha3/beta4 (Homo sapiens, UniProt P30926+P32297); test: Displacement of [3H]epibatidine from alpha3beta4 nAChR expressed in IMR32 cells; assay type: cell-based, IMR-32
Method in brief: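 Alpha3β4 binding in IMR32 cells with [3H]epibatidine radioligand. Six-point concentration-response curve run in triplicate and averaged.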

[6] = target: Neuronal acetylcholine receptor subunit alpha-7 (Rattus norvegicus) (UniProt Q05941); test: Agonist activity at rat alpha7 nicotinic acetylcholine receptor expressed in Xenopus oocytes assessed as stimulation of channel currents at 32 uM at holding potential of -60/-90 mV by electrophysiology method relative to 50 uM nicotine; assay type: functional, cell-based; details: Oocyte
Method in brief: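 Xenopus oocytes defolliculated with collagenase (1.3 mg/mL, 3 h), injected with 10-50 ng rat α7 cRNA, kept in Barth's saline up to 2 weeks. Voltage clamp at -60 or -90 mV; current evoked by compound at 32 μM given as % of the 50 μM nicotine response (set to 100%).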

[7] = Selectivity for rat alpha7 nicotinic acetylcholine receptor over mouse 5HT3 receptor
[8] = target: T2, 5-hydroxytryptamine receptor 3A (Homo sapiens, UniProt P46098); test: […] at human 5HT3 receptor expressed in human skin epithelial cells assessed as stimulation of calcium flux by FLIPR assay; assay type: functional, cell-based, Epithelial cell
T2 sequence (P46098 whole entry): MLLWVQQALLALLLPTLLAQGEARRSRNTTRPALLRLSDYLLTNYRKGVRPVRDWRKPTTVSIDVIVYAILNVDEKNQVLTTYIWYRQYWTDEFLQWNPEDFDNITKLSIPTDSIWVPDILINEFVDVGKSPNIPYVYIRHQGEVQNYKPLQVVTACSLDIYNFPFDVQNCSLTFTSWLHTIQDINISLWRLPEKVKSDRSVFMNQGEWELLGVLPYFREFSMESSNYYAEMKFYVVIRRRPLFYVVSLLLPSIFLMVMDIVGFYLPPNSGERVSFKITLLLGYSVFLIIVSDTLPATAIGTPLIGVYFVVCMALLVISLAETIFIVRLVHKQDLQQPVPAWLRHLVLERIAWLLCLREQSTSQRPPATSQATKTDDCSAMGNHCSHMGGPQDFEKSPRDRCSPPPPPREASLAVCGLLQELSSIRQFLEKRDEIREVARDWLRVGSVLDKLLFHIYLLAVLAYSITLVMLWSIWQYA
Method in brief: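 Human 5-HT3A stably in human skin epithelial cells, plated 15 000 cells/well 2 days ahead; loaded 1 h at 37 °C with Fluo-4 (8 μM final), washed into HBSS with 20 mM Tris-HEPES, 1 μM atropine, 4 mM Ca2+, pH 7.4. Compound added 2 min, then 5-HT challenge (250 nM final) 2 min; FLIPR calcium read.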

[9] = target: Voltage-gated inwardly rectifying potassium channel KCNH2 (Homo sapiens, UniProt Q12809)
CHO = test: Toxicity in CHO cells assessed as induction of DNA fragments by in vitro micronucleus assay; assay type: cell-based, Cricetulus griseus; details: chinese hamster

Sequence of Voltage-gated inwardly rectifying potassium channel KCNH2 (Q12809 whole entry, the tested form may be a part): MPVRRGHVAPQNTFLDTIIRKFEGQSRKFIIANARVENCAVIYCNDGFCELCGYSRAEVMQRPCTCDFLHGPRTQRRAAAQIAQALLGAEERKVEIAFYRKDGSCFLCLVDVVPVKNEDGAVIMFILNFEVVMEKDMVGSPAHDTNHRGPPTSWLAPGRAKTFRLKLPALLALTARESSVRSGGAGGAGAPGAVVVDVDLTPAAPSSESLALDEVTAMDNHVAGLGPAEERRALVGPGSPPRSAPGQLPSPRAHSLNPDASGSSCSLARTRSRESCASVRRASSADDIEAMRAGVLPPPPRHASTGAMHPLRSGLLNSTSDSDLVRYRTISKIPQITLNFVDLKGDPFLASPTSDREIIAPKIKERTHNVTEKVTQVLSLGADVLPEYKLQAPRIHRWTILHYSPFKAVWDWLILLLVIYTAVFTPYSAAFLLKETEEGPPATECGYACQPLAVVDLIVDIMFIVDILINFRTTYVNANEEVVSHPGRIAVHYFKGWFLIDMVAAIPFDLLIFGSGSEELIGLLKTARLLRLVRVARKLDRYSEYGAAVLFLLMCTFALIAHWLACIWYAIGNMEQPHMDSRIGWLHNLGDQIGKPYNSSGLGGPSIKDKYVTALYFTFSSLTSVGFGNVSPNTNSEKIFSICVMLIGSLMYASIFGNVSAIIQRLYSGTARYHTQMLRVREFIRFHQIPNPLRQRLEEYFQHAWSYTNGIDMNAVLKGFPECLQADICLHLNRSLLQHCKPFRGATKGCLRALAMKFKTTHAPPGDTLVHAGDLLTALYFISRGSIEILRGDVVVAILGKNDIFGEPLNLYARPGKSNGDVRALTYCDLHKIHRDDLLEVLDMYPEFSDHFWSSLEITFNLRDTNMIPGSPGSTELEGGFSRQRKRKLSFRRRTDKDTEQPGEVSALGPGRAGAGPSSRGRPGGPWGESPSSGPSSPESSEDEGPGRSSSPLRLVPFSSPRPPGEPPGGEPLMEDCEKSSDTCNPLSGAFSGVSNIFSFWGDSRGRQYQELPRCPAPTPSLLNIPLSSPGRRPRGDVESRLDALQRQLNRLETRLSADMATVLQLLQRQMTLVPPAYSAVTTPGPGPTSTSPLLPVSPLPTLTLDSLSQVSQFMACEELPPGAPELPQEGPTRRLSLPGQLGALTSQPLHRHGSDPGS
Sequence of Neuronal acetylcholine receptor subunit alpha-7 (Rattus norvegicus) (Q05941 whole entry): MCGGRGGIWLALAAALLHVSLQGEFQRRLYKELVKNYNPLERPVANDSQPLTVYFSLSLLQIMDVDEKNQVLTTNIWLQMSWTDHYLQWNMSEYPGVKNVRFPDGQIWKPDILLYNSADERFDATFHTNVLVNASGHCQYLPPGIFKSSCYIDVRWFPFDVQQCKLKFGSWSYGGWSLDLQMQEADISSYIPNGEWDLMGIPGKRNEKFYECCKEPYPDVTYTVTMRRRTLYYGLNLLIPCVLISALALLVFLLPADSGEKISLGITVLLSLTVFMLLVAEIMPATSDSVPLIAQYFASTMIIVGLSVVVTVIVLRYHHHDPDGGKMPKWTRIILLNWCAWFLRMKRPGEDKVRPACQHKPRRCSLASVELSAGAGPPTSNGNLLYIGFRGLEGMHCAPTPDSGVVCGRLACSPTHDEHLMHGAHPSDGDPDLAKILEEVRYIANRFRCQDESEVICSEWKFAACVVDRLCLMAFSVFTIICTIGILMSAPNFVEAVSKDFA
Sequence of Neuronal acetylcholine receptor subunit alpha-7 (Q05941 whole entry): as above
Sequence of Neuronal acetylcholine receptor; alpha3/beta4 (P30926 whole entry): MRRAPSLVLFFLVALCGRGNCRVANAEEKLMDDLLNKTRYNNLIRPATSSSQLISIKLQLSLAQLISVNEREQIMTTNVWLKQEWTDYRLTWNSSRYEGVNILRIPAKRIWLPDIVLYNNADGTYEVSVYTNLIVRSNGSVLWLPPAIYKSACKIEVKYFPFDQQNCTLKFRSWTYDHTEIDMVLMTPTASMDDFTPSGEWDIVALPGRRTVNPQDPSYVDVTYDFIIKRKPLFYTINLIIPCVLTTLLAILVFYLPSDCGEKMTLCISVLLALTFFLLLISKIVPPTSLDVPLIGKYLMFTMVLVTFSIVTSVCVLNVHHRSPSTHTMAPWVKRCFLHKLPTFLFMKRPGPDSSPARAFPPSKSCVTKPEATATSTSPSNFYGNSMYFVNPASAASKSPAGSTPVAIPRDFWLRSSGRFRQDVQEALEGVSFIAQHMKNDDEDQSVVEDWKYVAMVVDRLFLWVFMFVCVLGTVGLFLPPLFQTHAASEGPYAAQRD
Sequence of Neuronal acetylcholine receptor; alpha3/beta4 (P32297 whole entry): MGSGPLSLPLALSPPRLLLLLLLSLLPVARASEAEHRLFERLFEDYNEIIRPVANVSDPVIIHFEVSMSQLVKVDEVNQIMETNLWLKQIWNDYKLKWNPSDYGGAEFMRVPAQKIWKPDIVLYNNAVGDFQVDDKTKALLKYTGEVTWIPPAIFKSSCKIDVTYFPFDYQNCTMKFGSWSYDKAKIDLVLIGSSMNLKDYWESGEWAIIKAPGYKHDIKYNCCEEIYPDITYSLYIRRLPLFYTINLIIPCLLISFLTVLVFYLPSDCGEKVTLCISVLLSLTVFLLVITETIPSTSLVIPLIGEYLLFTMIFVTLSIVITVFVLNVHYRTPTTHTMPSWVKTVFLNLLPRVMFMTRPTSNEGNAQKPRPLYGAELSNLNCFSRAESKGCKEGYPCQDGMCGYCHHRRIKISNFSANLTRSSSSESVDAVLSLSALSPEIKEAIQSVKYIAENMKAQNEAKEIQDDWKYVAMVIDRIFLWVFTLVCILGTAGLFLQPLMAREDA

Row | SMILES | Efficacy [1] | Ki [2] | Ki [3] | EC50 [4] | IC50 [5] | Activity [6] | Ratio Ki [7] | IC50 [8] | IC50 [9] | Activity (CHO)
1 | c1cc2oc(N3CCN4CCC3CC4)nc2nc1N1CCCC1 | 67% | 1.91 nM | 6340 nM | 470 nM |  |  |  |  |  | 
2 | O=c1c(Br)ccc2n1C[C@@H]1CNC[C@H]2C1 |  |  |  |  | 15.6 nM |  |  |  |  | 
3 | Fc1ccc2oc(N3CCN4CCC3CC4)nc2c1 |  | 20.7 nM | 3.9 nM |  |  | 315% |  |  |  | 
4 | Cc1cnc2nc(N3CCN4CCC3CC4)oc2c1 | 55% | 6.66 nM | 3390 nM | 1020 nM |  |  |  |  |  | 
5 | Clc1cnc2oc(N3CCN4CCC3CC4)nc2c1 | 62% | 2.59 nM |  | 227 nM |  |  |  |  |  | 
6 | c1cc(-c2cnc3nc(N4CCN5CCC4CC5)oc3c2)n[nH]1 | 68% | 23 nM | > 5260 nM | 390 nM |  |  |  |  |  | 
7 | c1cc2nc(N3CCN4CCC3CC4)oc2cn1 |  | 309 nM | 162 nM |  |  | 186% |  |  |  | 
8 | c1ccc(Oc2cnc3nc(N4CCN5CCC4CC5)oc3c2)cc1 | 75% | 4.16 nM | 1960 nM | 620 nM |  |  |  |  |  | 
9 | N#Cc1cnc2nc(N3CCN4CCC3CC4)oc2c1 | 58% | 6.2 nM | > 5290 nM | 510 nM |  |  |  |  |  | 
10 | c1ccc(-c2cnc3oc(N4CCN5CCC4CC5)nc3c2)cc1 | 69% | 2.31 nM | 3670 nM | 264 nM |  |  |  |  |  | 
11 | Clc1ccc2oc(N3CCN4CCC3CC4)nc2c1 |  | 1.92 nM | 1.2 nM |  |  | 122% |  |  |  | 
12 | CC(C)c1ccc2oc(N3CCN4CCC3CC4)nc2n1 | 68% | 9.05 nM | > 5290 nM | 580 nM |  |  |  |  |  | 
13 | c1ccc(Oc2ccc3oc(N4CCN5CCC4CC5)nc3n2)cc1 | 63% | 17.3 nM | 6830 nM | 380 nM |  |  |  |  |  | 
14 | c1ccc2oc(N3CCN4CCC3CC4)nc2c1 |  | 22.5 nM | 13 nM |  |  | 183% |  |  |  | 
15 | c1ccc(-c2ccc3oc(N4CCN5CCC4CC5)nc3n2)cc1 | 71% | 3.22 nM | > 3580 nM | 320 nM |  |  | 3 |  |  | 
16 | c1cc2oc(N3CCN4CCC3CC4)nc2nc1N1CCCCC1 | 30% | 67.1 nM | 1140 nM | 1900 nM |  |  |  |  |  | 
17 | O=C(Oc1ccccc1)N1CCN2CCC1CC2 |  |  | 3990 nM |  |  |  |  |  |  | 
18 | Fc1ccccc1-c1ccc2oc(N3CCN4CCC3CC4)nc2n1 | 73% | 3.45 nM | > 3770 nM | 160 nM |  |  |  | > 7310 nM | 2800 nM | Non-toxic
19 | c1cnc2nc(N3CCN4CCC3CC4)oc2c1 |  | 30.3 nM | 579 nM |  |  | 220% |  |  |  | 

Row | SMILES | Efficacy [1] | Ki [2] | Ki [3] | EC50 [4] | IC50 [5] | Activity [6] | Ratio Ki [7] | IC50 [8] | IC50 [9] | Activity (CHO)
20 | c1cnc2oc(N3CCN4CCC3CC4)nc2c1 |  | 40.6 nM | 92 nM |  |  | 182% |  |  |  | 
21 | CCc1cnc2nc(N3CCN4CCC3CC4)oc2c1 | 53% | 22.5 nM | > 5260 nM | 300 nM |  |  |  |  |  | 
22 | Cc1ccc2oc(N3CCN4CCC3CC4)nc2c1 |  | 33.6 nM | 3.4 nM |  |  | 287% |  |  |  | 
23 | Fc1cnc2nc(N3CCN4CCC3CC4)oc2c1 | 64% | 17.2 nM | 6200 nM | 213 nM |  |  |  | 2480 nM | 8700 nM | Toxic
24 | Cc1ccc2nc(N3CCN4CCC3CC4)oc2c1 |  | 17.9 nM | < 17 nM |  |  | 197% |  |  |  | 
25 | Brc1ccc2oc(N3CCN4CCC3CC4)nc2c1 |  | 2.15 nM | < 17 nM |  |  | 78% |  |  |  | 
26 | c1ccc(-c2cnc3nc(N4CCN5CCC4CC5)oc3c2)cc1 | 71% | 7.04 nM | 2120 nM | 320 nM |  |  |  |  |  | 
27 | COc1ccc2oc(N3CCN4CCC3CC4)nc2n1 | 56% | 24.9 nM | 141 nM | 1000 nM |  |  |  |  |  | 
28 | c1cc2oc(N3CCN4CCC3CC4)nc2nc1C1CCCC1 | 54% | 5.3 nM | > 5290 nM | 525 nM |  |  |  |  |  | 
29 | CCc1ccc2oc(N3CCN4CCC3CC4)nc2n1 | 34% | 18.7 nM | > 5260 nM | 100 nM |  |  |  | 3310 nM |  | Non-toxic
30 | c1cc2oc(N3CCN4CCC3CC4)nc2cn1 |  | 312 nM | 2120 nM |  |  | 156% |  |  |  | 
31 | c1ncc(-c2cnc3nc(N4CCN5CCC4CC5)oc3c2)cn1 |  | 60 nM | > 7140 nM |  |  |  |  |  |  | 
32 | Brc1cnc2nc(N3CCN4CCC3CC4)oc2c1 | 64% | 2.08 nM | 926 nM | 240 nM |  |  |  | 779 nM | 2300 nM | Toxic
33 | Cc1nc2nc(N3CCN4CCC3CC4)oc2cc1F | 36% | 15.3 nM | 547 nM | 2100 nM |  |  |  |  |  | 
34 | Clc1cnc2nc(N3CCN4CCC3CC4)oc2c1 | 83% | 1 nM | 1370 nM | 160 nM |  |  |  | 484 nM |  | 
35 | c1cncc(-c2cnc3nc(N4CCN5CCC4CC5)oc3c2)c1 | 70% | 119 nM | > 5350 nM | 430 nM |  |  |  |  |  | 
36 | CCC(C)c1cnc2nc(N3CCN4CCC3CC4)oc2c1 (stereo unspecified) |  | > 1000 nM |  |  |  |  |  |  |  | 
37 | Cc1nc2nc(N3CCN4CCC3CC4)oc2cc1Cl | 58% | 3.19 nM | 244 nM | 160 nM |  |  |  | 70 nM | 16200 nM | Non-toxic
38 | Cc1ccc2nc(N3CCN4CCC3CC4)oc2n1 | 59% | 88.6 nM | 126 nM | 1200 nM |  |  |  |  |  | 
